Source: ChEMBL document CHEMBL1777764, “Synthesis and evaluation of 1-(1H-indol-3-yl)ethanamine derivatives as new antibacterial agents” (Bioorg Med Chem, 2011)
Values after ≈ are worked out from the molar mass of the structure shown.

What was measured:
KB [1] = test: Cytotoxicity against human KB cells at 10 uM; type: cell-based
[2] = system: Staphylococcus epidermidis; test: Antibacterial activity against Staphylococcus epidermidis ATCC 12228 after 18 hrs by broth microdilution method; type: functional; settings: ATCC 12228, 18 h
In short: (§1)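 MIC by broth microdilution per ISO 20776-1:2006 and CLSI M07-A8. Inoculum 10^6 cfu/ml in Mueller-Hinton broth with compound serially diluted, final concentrations 2 to 128 ug/ml, duplicate rows, no-drug growth control. Incubation 18 h at 37 °C. MIC taken as lowest concentration giving complete inhibition of visible growth. Each compound tested at least twice.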

Staphylococcus aureus [3] = test: Antibacterial activity against Staphylococcus aureus ATCC 29213 after 18 hrs by broth microdilution method; type: functional; settings: ATCC 29213, 18 h; in short: as §1
Staphylococcus aureus [4] = test: Antibacterial activity against Staphylococcus aureus ATCC 9144 after 18 hrs by broth microdilution method; type: functional; settings: ATCC 9144, 18 h; in short: as §1
Staphylococcus aureus [5] = test: Antibacterial activity against Staphylococcus aureus CIP 103428 after 18 hrs by broth microdilution method; type: functional; settings: CIP 103428, 18 h; in short: as §1
Staphylococcus aureus [6] = test: Antibacterial activity against Staphylococcus aureus CIP 65.6 after 18 hrs by broth microdilution method; type: functional; settings: CIP 65.6, 18 h; in short: as §1
MRC5 [7] = test: Cytotoxicity against human MRC5 cells at 10 uM; type: cell-based; settings: mrc5, 10 µM
Staphylococcus aureus [8] = test: Antibacterial activity against Staphylococcus aureus ATCC 25923 after 18 hrs by broth microdilution method; type: functional; settings: ATCC 25923, 18 h; in short: as §1
KB [9] = test: Cytotoxicity against human KB cells at 1 uM; type: cell-based
HCT-116 [10] = test: Cytotoxicity against human HCT116 cells at 1 uM; type: cell-based; settings: hct-116, 1 µM
[11] = system: Staphylococcus epidermidis; test: Antibacterial activity against Staphylococcus epidermidis CIP 81.55 after 18 hrs by broth microdilution method; type: functional; settings: CIP 81.55, 18 h; in short: as §1
Staphylococcus aureus [12] = test: Antibacterial activity against Staphylococcus aureus ATCC 6538 after 18 hrs by broth microdilution method; type: functional; settings: ATCC 6538, 18 h; in short: as §1
[13] = system: Staphylococcus epidermidis; test: Antibacterial activity against Staphylococcus epidermidis CIP 103627 after 18 hrs by broth microdilution method; type: functional; settings: CIP 103627, 18 h; in short: as §1
MRC5 [14] = test: Cytotoxicity against human MRC5 cells at 1 uM; type: cell-based; settings: mrc5, 1 µM
HCT-116 [15] = test: Cytotoxicity against human HCT116 cells at 10 uM; type: cell-based; settings: hct-116, 10 µM
Streptococcus pneumoniae [16] = test: Antibacterial activity against Streptococcus pneumoniae ATCC 49619 after 18 hrs by broth microdilution method; type: functional; settings: ATCC 49619, 18 h
In short: (§2)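 MIC by broth microdilution per ISO 20776-1:2006 and CLSI M07-A8. Inoculum 10^6 cfu/ml in Mueller-Hinton broth […]. Compound serially diluted, final 2 to 128 ug/ml, duplicate rows, no-drug growth control. Read after 18 h at 37 °C as lowest concentration fully inhibiting visible growth. At least two experiments.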

Staphylococcus aureus [17] = test: Antibacterial activity against vancomycin intermediate Staphylococcus aureus […] after 18 hrs by broth microdilution method; type: functional
In short: (§3)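 Broth microdilution following ISO 20776-1:2006 and CLSI M07-A8, in Mueller-Hinton broth. Inoculum was 10^6 cfu/ml, with compound serial dilutions spanning 2 to 128 ug/ml and a compound-free growth control well. Plates were incubated 18 h at 37 °C. MIC was the lowest concentration giving complete inhibition of visible growth. Each compound was tested at least twice.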

Staphylococcus aureus [18] = test: Antibacterial activity against methicillin-resistant Staphylococcus aureus ATCC 33592 after 18 hrs by broth microdilution method; type: functional; settings: ATCC 33592, 18 h; in short: as §3
Staphylococcus aureus [19] = test: Antibacterial activity against methicillin-resistant Staphylococcus aureus CIP 65.25 after 18 hrs by broth microdilution method; type: functional; settings: CIP 65.25, 18 h; in short: as §3
Streptococcus pneumoniae [20] = test: Antibacterial activity against Streptococcus pneumoniae ATCC 6303 after 18 hrs by broth microdilution method; type: functional; settings: ATCC 6303, 18 h; in short: as §2

For `CC(NO)c1c[nH]c2ccc(I)cc12` (stereo unspecified), the Activity (KB [1]) was “Non-toxic”, the MIC [2] was 32 µg/mL (≈ 106 µM) and the MIC (Staphylococcus aureus [3]) was 64 µg/mL (≈ 212 µM). The MIC (Staphylococcus aureus [4]) was 64 µg/mL (≈ 212 µM), the MIC (Staphylococcus aureus [5]) was 64 µg/mL (≈ 212 µM) and the MIC (Staphylococcus aureus [6]) was 64 µg/mL (≈ 212 µM). The Activity (MRC5 [7]) was “Non-toxic”, the MIC (Staphylococcus aureus [8]) was 64 µg/mL (≈ 212 µM) and the Activity (KB [9]) was “Non-toxic”. For the same compound, the Activity (HCT-116 [10]) was “Non-toxic”, the MIC [11] was 32 µg/mL (≈ 106 µM) and the MIC (Staphylococcus aureus [12]) was 64 µg/mL (≈ 212 µM). For the same compound, the MIC [13] was 32 µg/mL (≈ 106 µM), the Activity (MRC5 [14]) was “Non-toxic” and the Activity (HCT-116 [15]) was “Non-toxic”.

`CC(C)(C)OC(=O)NCC(c1c[nH]c2cc(Cl)ccc12)N(O)Cc1ccccc1` (stereo unspecified) was tested, and the MIC (Streptococcus pneumoniae [16]) was greater than 128 µg/mL, the MIC [2] was 16 µg/mL (≈ 38.5 µM) and the MIC (Staphylococcus aureus [3]) was 16 µg/mL (≈ 38.5 µM). It also gave an MIC (Staphylococcus aureus [4]) of 16 µg/mL (≈ 38.5 µM), an MIC (Staphylococcus aureus [5]) of 16 µg/mL (≈ 38.5 µM) and an MIC (Staphylococcus aureus [6]) of 16 µg/mL (≈ 38.5 µM). It also gave an MIC (Staphylococcus aureus [17]) of 16 µg/mL (≈ 38.5 µM), an MIC (Staphylococcus aureus [18]) of 16 µg/mL (≈ 38.5 µM) and an MIC (Staphylococcus aureus [19]) of 16 µg/mL (≈ 38.5 µM). The MIC (Staphylococcus aureus [8]) was 16 µg/mL (≈ 38.5 µM), the Activity (KB [9]) was “Non-toxic” and the Activity (HCT-116 [10]) was “Non-toxic”. The MIC [11] was 16 µg/mL (≈ 38.5 µM), the MIC (Streptococcus pneumoniae [20]) was greater than 128 µg/mL and the MIC (Staphylococcus aureus [12]) was 16 µg/mL (≈ 38.5 µM). The MIC [13] was 16 µg/mL (≈ 38.5 µM) and the Activity (MRC5 [14]) was “Non-toxic”.

With `CC(C)CC(NO)c1c[nH]c2ccc(F)cc12` (stereo unspecified) the Activity (KB [1]) was “Non-toxic”, the MIC [2] was 32 µg/mL (≈ 135 µM) and the MIC (Staphylococcus aureus [3]) was 32 µg/mL (≈ 135 µM). For the same compound, the MIC (Staphylococcus aureus [4]) was 32 µg/mL (≈ 135 µM), the MIC (Staphylococcus aureus [5]) was 32 µg/mL (≈ 135 µM) and the MIC (Staphylococcus aureus [6]) was 32 µg/mL (≈ 135 µM). For the same compound, the Activity (MRC5 [7]) was “Non-toxic”, the MIC (Staphylococcus aureus [8]) was 32 µg/mL (≈ 135 µM) and the Activity (KB [9]) was “Non-toxic”. For the same compound, the Activity (HCT-116 [10]) was “Non-toxic”, the MIC [11] was 32 µg/mL (≈ 135 µM) and the MIC (Staphylococcus aureus [12]) was 32 µg/mL (≈ 135 µM). The MIC [13] was 32 µg/mL (≈ 135 µM), the Activity (MRC5 [14]) was “Non-toxic” and the Activity (HCT-116 [15]) was “Non-toxic”.

For `CC(C)(C)OC(=O)NCC(c1c[nH]c2ccc(Cl)cc12)N(O)Cc1ccccc1` (stereo unspecified), the MIC (Streptococcus pneumoniae [16]) was 64 µg/mL (≈ 154 µM), the MIC [2] was 16 µg/mL (≈ 38.5 µM) and the MIC (Staphylococcus aureus [3]) was 16 µg/mL (≈ 38.5 µM). It also gave an MIC (Staphylococcus aureus [4]) of 16 µg/mL (≈ 38.5 µM), an MIC (Staphylococcus aureus [5]) of 16 µg/mL (≈ 38.5 µM) and an MIC (Staphylococcus aureus [6]) of 16 µg/mL (≈ 38.5 µM). It also gave an MIC (Staphylococcus aureus [17]) of 16 µg/mL (≈ 38.5 µM), an MIC (Staphylococcus aureus [18]) of 16 µg/mL (≈ 38.5 µM) and an MIC (Staphylococcus aureus [19]) of 16 µg/mL (≈ 38.5 µM). The MIC (Staphylococcus aureus [8]) was 16 µg/mL (≈ 38.5 µM), the Activity (KB [9]) was “Non-toxic” and the Activity (HCT-116 [10]) was “Non-toxic”. It also gave an MIC [11] of 16 µg/mL (≈ 38.5 µM), an MIC (Streptococcus pneumoniae [20]) of 64 µg/mL (≈ 154 µM) and an MIC (Staphylococcus aureus [12]) of 16 µg/mL (≈ 38.5 µM). The MIC [13] was 16 µg/mL (≈ 38.5 µM) and the Activity (MRC5 [14]) was “Non-toxic”.

In the case of `CC(NO)c1c[nH]c2ccc(Cl)cc12` (stereo unspecified), the Activity (KB [1]) is reported as “Non-toxic”, the MIC [2] is reported as 16 µg/mL (≈ 76 µM) and the MIC (Staphylococcus aureus [3]) is reported as 32 µg/mL (≈ 152 µM). For the same compound, the MIC (Staphylococcus aureus [4]) was 32 µg/mL (≈ 152 µM), the MIC (Staphylococcus aureus [5]) was 32 µg/mL (≈ 152 µM) and the MIC (Staphylococcus aureus [6]) was 32 µg/mL (≈ 152 µM). For the same compound, the Activity (MRC5 [7]) was “Non-toxic”, the MIC (Staphylococcus aureus [8]) was 32 µg/mL (≈ 152 µM) and the Activity (KB [9]) was “Non-toxic”. For the same compound, the Activity (HCT-116 [10]) was “Non-toxic”, the MIC [11] was 16 µg/mL (≈ 76 µM) and the MIC (Staphylococcus aureus [12]) was 32 µg/mL (≈ 152 µM). The MIC [13] was 16 µg/mL (≈ 76 µM), the Activity (MRC5 [14]) was “Non-toxic” and the Activity (HCT-116 [15]) was “Non-toxic”.

For `CC(C)CC(NO)c1c[nH]c2ccc(I)cc12` (stereo unspecified), the Activity (KB [1]) was “Non-toxic”, the MIC [2] was 16 µg/mL (≈ 46.5 µM) and the MIC (Staphylococcus aureus [3]) was 32 µg/mL (≈ 93 µM). For the same compound, the MIC (Staphylococcus aureus [4]) was 32 µg/mL (≈ 93 µM), the MIC (Staphylococcus aureus [5]) was 32 µg/mL (≈ 93 µM) and the MIC (Staphylococcus aureus [6]) was 32 µg/mL (≈ 93 µM). The Activity (MRC5 [7]) was “Non-toxic”, the MIC (Staphylococcus aureus [8]) was 32 µg/mL (≈ 93 µM) and the Activity (KB [9]) was “Non-toxic”. For the same compound, the Activity (HCT-116 [10]) was “Non-toxic”, the MIC [11] was 16 µg/mL (≈ 46.5 µM) and the MIC (Staphylococcus aureus [12]) was 32 µg/mL (≈ 93 µM). For the same compound, the MIC [13] was 16 µg/mL (≈ 46.5 µM), the Activity (MRC5 [14]) was “Non-toxic” and the Activity (HCT-116 [15]) was “Non-toxic”.

For `CC(C)CC(c1c[nH]c2ccccc12)N(O)Cc1ccccc1` (stereo unspecified), the Activity (KB [1]) was “Non-toxic”, the MIC [2] was 16 µg/mL (≈ 51.9 µM) and the MIC (Staphylococcus aureus [3]) was 32 µg/mL (≈ 104 µM). For the same compound, the MIC (Staphylococcus aureus [4]) was 32 µg/mL (≈ 104 µM), the MIC (Staphylococcus aureus [5]) was 32 µg/mL (≈ 104 µM) and the MIC (Staphylococcus aureus [6]) was 32 µg/mL (≈ 104 µM). The Activity (MRC5 [7]) was “Non-toxic”, the MIC (Staphylococcus aureus [8]) was 32 µg/mL (≈ 104 µM) and the Activity (KB [9]) was “Non-toxic”. The Activity (HCT-116 [10]) was “Non-toxic”, the MIC [11] was 16 µg/mL (≈ 51.9 µM) and the MIC (Staphylococcus aureus [12]) was 32 µg/mL (≈ 104 µM). For the same compound, the MIC [13] was 16 µg/mL (≈ 51.9 µM), the Activity (MRC5 [14]) was “Non-toxic” and the Activity (HCT-116 [15]) was “Non-toxic”.

`CC(C)(C)OC(=O)NCC(c1c[nH]c2ccc(I)cc12)N(O)Cc1ccccc1` (stereo unspecified) was tested, and the MIC (Streptococcus pneumoniae [16]) was 64 µg/mL (≈ 126 µM), the MIC [2] was 8 µg/mL (≈ 15.8 µM) and the MIC (Staphylococcus aureus [3]) was 8 µg/mL (≈ 15.8 µM). It also gave an MIC (Staphylococcus aureus [4]) of 8 µg/mL (≈ 15.8 µM), an MIC (Staphylococcus aureus [5]) of 8 µg/mL (≈ 15.8 µM) and an MIC (Staphylococcus aureus [6]) of 8 µg/mL (≈ 15.8 µM). It also gave an MIC (Staphylococcus aureus [17]) of 8 µg/mL (≈ 15.8 µM), an MIC (Staphylococcus aureus [18]) of 8 µg/mL (≈ 15.8 µM) and an MIC (Staphylococcus aureus [19]) of 8 µg/mL (≈ 15.8 µM). The MIC (Staphylococcus aureus [8]) was 8 µg/mL (≈ 15.8 µM), the Activity (KB [9]) was “Non-toxic” and the Activity (HCT-116 [10]) was “Non-toxic”. It also gave an MIC [11] of 8 µg/mL (≈ 15.8 µM), an MIC (Streptococcus pneumoniae [20]) of 64 µg/mL (≈ 126 µM) and an MIC (Staphylococcus aureus [12]) of 8 µg/mL (≈ 15.8 µM). For the same compound, the MIC [13] was 8 µg/mL (≈ 15.8 µM) and the Activity (MRC5 [14]) was “Non-toxic”.
